Laboratory results as given in ChEMBL document CHEMBL4145611, “Discovery of Marinoquinolines as Potent and Fast-Acting Plasmodium falciparum Inhibitors with in Vivo Activity” (J Med Chem, 2018).
Calls of active or inactive are those of the source. The calls are words filed in the database; no cut-off is given here.

Columns and labels:
[1] = Therapeutic index, ratio of EC50 for human HepG2 cells to IC50 for chloroquine-sensitive blood parasite forms of Plasmodium falciparum 3D7; type: toxicity; conditions: read-out: TI
HepG2 = assay: Cytotoxicity against human HepG2 cells assessed as reduction in cell viability after 24 hrs by MTT assay; type: cell-based; conditions: HepG2, 24 h
Summary of the method: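 HepG2 cells in RPMI-1640 with 10% heat-inactivated serum, seeded 5×10^3 per well, allowed to adhere 18 h at 37 °C, then exposed to compound (400–6.2 µM) for 24 h at 37 °C, 5% CO2. MTT (5 mg/mL) for 3 h, formazan dissolved in DMSO, absorbance 570 nm with 630 nm background; viability as percent of untreated control.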

Plasmodium falciparum [2] = assay: Antiplasmodial activity against chloroquine-sensitive blood parasite forms of Plasmodium falciparum 3D7 infected in RBC by SYBR green assay; type: functional, organism-based; conditions: 3D7, Erythrocyte
Summary of the method: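 3D7 blood-stage cultures, sorbitol-synchronized twice beforehand, used at 5-10% parasitemia with >80% rings, diluted to 0.5% parasitemia and 2% hematocrit with graded compound (0.05% DMSO), triplicate; artesunate and chloroquine controls. SYBR green I lysis-buffer fluorescence at 485/535 nm; IC50 from curve fit relative to drug-free medium.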

Plasmodium falciparum [3] = assay: Plasmodicidal activity against Plasmodium falciparum 3D7A infected in erythrocytes assessed as parasite survival at 10 times IC50 pre-incubated for 24 hrs followed by compound washout and measured after 24 hrs by […] incorporation assay (reference value: 100%); type: functional
Plasmodium falciparum [4] = assay: Plasmodicidal activity against Plasmodium falciparum 3D7A infected in erythrocytes assessed as parasite survival at 10 times IC50 pre-incubated for 48 hrs followed by compound washout and measured after 24 hrs by […] incorporation assay (reference value: 100%); type: functional
[5] = Metabolic stability in rat liver microsomes assessed as compound remaining at 4 uM after 30 mins in presence of NADPH by HPLC analysis; type: ADME, microsome; conditions: read-out: Stability
Summary of the method: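 Rat pooled liver microsomes (final 2 mg/mL protein) in 0.1 M phosphate buffer pH 7.4 with 30 mM MgCl2 and 10 mM NADPH; compounds at 4 µM final; verapamil 0.1 mM positive control. Reactions quenched with ice-cold acetonitrile at set times; parent remaining measured by LC-MS/MS; first-order depletion rate used to derive half-life.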

Plasmodium falciparum [6] = assay: Antiplasmodial activity against chloroquine-sensitive asynchronous form of Plasmodium falciparum 3D7 infected in RBC after 72 hrs by SYBR green assay; type: functional, organism-based; conditions: 3D7, Erythrocyte
Summary of the method: (§1)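 Sorbitol-synchronized 3D7 cultures of each stage (or asynchronous) diluted to 0.5% parasitemia, 2% hematocrit, exposed to graded compound concentrations (0.05% DMSO) for 72 h in triplicate. Read-out: lysis buffer (20 mM Tris pH 7.5, 5 mM EDTA, 0.008% saponin, 0.08% Triton X-100) with SYBR green I 1:20000, fluorescence 485/535 nm, uninfected erythrocytes as background; IC50 by curve fitting versus drug-free growth.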

Mus musculus [7] = assay: Toxicity in Swiss mouse assessed as survival at 1000 mg/kg, ip measured up to 30 days; type: organism-based; conditions: in vivo, 720 h
Summary of the method: (§2)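 Single 1000 mg/kg dose given to mice by gavage or ip injection, 3 mice per group. Survival and body weight followed against untreated controls over 30 days of observation.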

Plasmodium berghei [8] = assay: Antiplasmodial activity against Plasmodium berghei NK65 infected in Swiss mouse assessed as reduction in parasitemia at 50 mg/kg, po administered via gavage for 3 consecutive days post infection measured on day 7 post infection relative to control; type: functional; design: scale not given: the % may be the effect or the level left
Summary of the method: (§3)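 P. berghei NK65 suppressive test: adult Swiss outbred mice (20±2 g) inoculated ip with 1×10^5 infected red cells, randomized to groups, dosed daily for three days by oral gavage or ip injection with test compound at 50 mg/kg in 3% (v/v) DMSO; CQ 20 mg/kg and vehicle groups in parallel. Giemsa-stained tail-blood smears on days 5, 7, 9; inhibition = [(C−T)/C]×100 versus untreated control.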

Plasmodium berghei [9] = assay: Antiplasmodial activity against Plasmodium berghei NK65 infected in Swiss mouse assessed as reduction in parasitemia at 50 mg/kg, po administered via gavage for 3 consecutive days post infection measured on day 9 post infection relative to control; type: functional; design: scale not given: the % may be the effect or the level left; summary of the method: as §3
Plasmodium falciparum [10] = assay: Antiplasmodial activity against chloroquine-sensitive trophozoite form of Plasmodium falciparum 3D7 infected in RBC after 72 hrs by SYBR green assay; type: functional, organism-based; conditions: 3D7, Erythrocyte; summary of the method: as §1
Plasmodium falciparum [11] = assay: Antiplasmodial activity against chloroquine-sensitive schizont form of Plasmodium falciparum 3D7 infected in RBC after 72 hrs by SYBR green assay; type: functional, organism-based; conditions: 3D7, Erythrocyte; summary of the method: as §1
Plasmodium berghei [12] = assay: Antiplasmodial activity against Plasmodium berghei NK65 infected in Swiss mouse assessed as mouse survival at 50 mg/kg, po administered for 3 consecutive days post infection measured on day 9 post infection (reference value: 19 +/- 5 days); type: functional
Plasmodium falciparum [13] = assay: Antiplasmodial activity against early ring stage form of Plasmodium falciparum assessed as induction of alterations in parasite morphology at 10 times IC50 concentration after 8 to 16 hrs by microscopic analysis; type: functional, organism-based
Plasmodium berghei [14] = assay: Antiplasmodial activity against Plasmodium berghei NK65 infected in Swiss mouse assessed as reduction in parasitemia at 50 mg/kg, po administered via gavage for 3 consecutive days post infection measured on day 5 post infection relative to control; type: functional; design: scale not given: the % may be the effect or the level left; summary of the method: as §3
Mus musculus [15] = assay: Toxicity in Swiss mouse assessed as effect on body weight at 1000 mg/kg, ip measured after 30 days; type: organism-based; conditions: in vivo, 720 h; summary of the method: as §2
Plasmodium falciparum [16] = assay: Antiplasmodial activity against chloroquine-sensitive ring form of Plasmodium falciparum 3D7 infected in RBC after 72 hrs by SYBR green assay; type: functional, organism-based; conditions: 3D7, Erythrocyte; summary of the method: as §1

Row | IC50 (Plasmodium falciparum [2]; read-out: IC50) [µM] | Compound | selectivity ratio [1] | EC50 (HepG2) [µM] | other results
1 | 1 | COc1cc(OC)cc(-c2nc3cc(OC)ccc3c3cc[nH]c23)c1 | > 250 | > 250 | IC50 (Plasmodium falciparum [2]; read-out: pIC50 (converted)): 1 µM
2 | 6.2 | Brc1ccc2c(-c3nc4ccccc4c4cc[nH]c34)c[nH]c2c1 | 7 | 42 | 
3 |  | C[C@H]1[C@H](OC(=O)CCC(=O)O)O[C@@H]2O[C@@]3(C)CC[C@H]4[C@H](C)CC[C@@H]1[C@@]24OO3 [ARTESUNATE] |  |  | Survival (Plasmodium falciparum [3]): 14%; Survival (Plasmodium falciparum [4]): 5%
4 | > 10 | COc1ccc2c(c1)nc(-c1ccc(NC(C)=O)cc1)c1[nH]ccc12 |  |  | IC50 (Plasmodium falciparum [2]; read-out: pIC50 (converted)): > 10 µM
5 | 7.7 | Nc1ccc(-c2nc3ccccc3c3cc[nH]c23)cc1 | 5 | 41 | 
6 | 7.3 | CCc1nc2ccccc2c2cc[nH]c12 | 21 | 151 | 
7 | 0.061 | COc1ccc2c(c1)nc(-c1c[nH]c3ccccc13)c1[nH]ccc12 | 328 | 20 | IC50 (Plasmodium falciparum [2]; read-out: pIC50 (converted)): 0.0617 µM
8 | 2.1 | COc1ccc2c(c1)nc(-c1ccccc1)c1[nH]cc(Br)c12 | 53 | 111 | 
9 | 0.4 | COc1ccc2c(c1)nc(-c1ccc(N(C)C)cc1)c1[nH]ccc12 | 50 | 20 | 
10 | > 10 | CCc1nc2cc(OC)ccc2c2cc[nH]c12 |  |  | 
11 | 4.8 | c1ccc2[nH]c(-c3nc4ccccc4c4cc[nH]c34)cc2c1 | 155 | 746 | 
12 |  | O=C1C(O)=C([C@H]2CC[C@H](c3ccc(Cl)cc3)CC2)C(=O)c2ccccc21 [ATOVAQUONE] |  |  | Survival (Plasmodium falciparum [3]): 68%; Survival (Plasmodium falciparum [4]): 40%
13 | 9.9 | c1ccc(-c2nc3ccccc3c3cc[nH]c23)cc1 | > 75 | > 750 | 
14 | 4 | COC(=O)c1ccc(-c2nc3ccccc3c3cc[nH]c23)cc1 | > 63 | > 250 | IC50 (Plasmodium falciparum [2]; read-out: pIC50 (converted)): 3.98 µM
15 | 12.1 | O=C(O)c1ccc(-c2nc3ccccc3c3cc[nH]c23)cc1 | 7 | 82 | 
16 | > 10 | Brc1ccc(-c2nc3ccccc3c3cc[nH]c23)cc1 |  |  | 
17 | > 10 | Brc1c[nH]c2c(-c3c[nH]c4ccccc34)nc3ccccc3c12 |  |  | 
18 | > 10 | COc1ccc2c(c1)nc(-c1ccc(C(=O)O)cc1)c1[nH]ccc12 |  |  | 
19 | > 10 | Cc1nc2ccccc2c2cc[nH]c12 [MARINOQUINOLINE A] |  |  | 

Row | IC50 (Plasmodium falciparum [2]; read-out: IC50) [µM] | Compound | selectivity ratio [1] | EC50 (HepG2) [µM] | other results
20 | 6.7 | COc1ccc(-c2nc3ccccc3c3cc[nH]c23)cc1 | > 37 | > 250 | 
21 | 1.3 | COC(=O)c1ccc(-c2nc3cc(OC)ccc3c3cc[nH]c23)cc1 | > 192 | > 250 | 
22 | 7.9 | Brc1ccc2c(c1)nc(-c1c[nH]c3ccccc13)c1[nH]ccc12 | > 32 | > 250 | 
23 | 5.8 | CN(C)c1ccc(-c2nc3ccccc3c3cc[nH]c23)cc1 | > 104 | > 600 | 
24 | 12.3 | Brc1ccc2[nH]cc(-c3nc4ccccc4c4cc[nH]c34)c2c1 | 8 | 93 | IC50 (Plasmodium falciparum [2]; read-out: pIC50 (converted)): 12.3 µM
25 | 10.4 | c1ccc2c(c1)nc(-c1c[nH]c3ccccc13)c1[nH]ccc12 [MARINOQUINOLINE E] | > 72 | > 750 | 
26 | 10.5 | Clc1ccc(-c2nc3ccccc3c3cc[nH]c23)cc1 | > 24 | > 250 | 
27 | 5.4 | COc1ccc2c(c1)nc(C)c1[nH]cc(Br)c12 | > 46 | > 250 | 
28 | 10.5 | COc1ccc2c(c1)nc(C)c1[nH]ccc12 | > 71 | > 750 | 
29 | 9.2 | COc1cc(-c2nc3ccccc3c3cc[nH]c23)cc(OC)c1OC | 11 | 99 | 
30 | 1.9 | COc1ccc2c(c1)nc(-c1ccc([N+](=O)[O-])cc1)c1[nH]ccc12 | 76 | 144 | 
31 | 2.4 | COc1ccc2c(c1)nc(-c1ccccc1)c1[nH]ccc12 | 25 | 60 | 
32 | > 10 | c1ccc(Cc2nc3ccccc3c3cc[nH]c23)cc1 [MARINOQUINOLINE C] |  |  | 
33 | > 10 | O=[N+]([O-])c1ccc(-c2nc3ccccc3c3cc[nH]c23)cc1 |  |  | 
34 | 4.1 | CC(C)Cc1nc2ccccc2c2cc[nH]c12 | > 61 | > 250 | 
35 | 1.3 | COc1ccc2c(c1)nc(-c1ccc(N)cc1)c1[nH]ccc12 | > 576 | > 750 | 
36 |  | CCc1nc(N)nc(N)c1-c1ccc(Cl)cc1 [PYRIMETHAMINE] |  |  | Survival (Plasmodium falciparum [3]): 55%; Survival (Plasmodium falciparum [4]): 11%
37 | 14.3 | COc1ccc2c(c1)nc(Cc1ccccc1)c1[nH]ccc12 | 33 | 478 | 
38 | 4.9 | COc1cc(OC)cc(-c2nc3ccccc3c3cc[nH]c23)c1 | > 51 | > 250 | 

Row | Compound | IC50 (Plasmodium falciparum [2]; read-out: IC50) [µM] | selectivity ratio [1] | EC50 (HepG2) [µM] | other results
39 | COc1ccc2c(c1)nc(-c1ccc(Cl)cc1)c1[nH]ccc12 | 0.6 | > 417 | > 250 | remaining at 0.5 h, 4 µM [5]: 15%; IC50 (Plasmodium falciparum [6]): 0.46 µM; Activity (Mus musculus [7]): Non-Toxic; Activity (Plasmodium berghei [8]): 0%; Activity (Plasmodium berghei [9]): 0%; IC50 (Plasmodium falciparum [10]): 0.38 µM; IC50 (Plasmodium falciparum [11]): 0.5 µM; Survival (Plasmodium berghei [12]): 22 days; Activity (Plasmodium falciparum [13]): Active; Activity (Plasmodium berghei [14]): 0%; Activity (Mus musculus [15]): Non-Toxic; IC50 (Plasmodium falciparum [16]): 0.6 µM
40 | COc1ccc2c(c1)nc(CC(C)C)c1[nH]ccc12 | 0.5 | > 70 | 35 | remaining at 0.5 h, 4 µM [5]: 24%; IC50 (Plasmodium falciparum [6]): 0.42 µM; Activity (Plasmodium berghei [8]): 0%; Activity (Plasmodium berghei [9]): 0%; IC50 (Plasmodium falciparum [10]): 0.42 µM; IC50 (Plasmodium falciparum [11]): 0.4 µM; Survival (Plasmodium berghei [12]): 23 days; Activity (Plasmodium falciparum [13]): Active; Activity (Plasmodium berghei [14]): 0%; IC50 (Plasmodium falciparum [16]): 0.5 µM
